Source: ChEMBL document CHEMBL1149910, “2-(6-aryl-3(Z)-hexen-1,5-diynyl)anilines as a new class of potent antitubulin agents” (J Med Chem, 2008)

Tests used:
Type in all cases: functional
K562 [1] = experiment: Cell cycle arrest in human K562 cells assessed as accumulation at G2/M phase at 50 uM after 24 hrs by flow cytometry
Method in brief: (§1)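 K-562 human leukemia cells were grown in RPMI 1640 with 10% fetal calf serum, glutamine and penicillin/streptomycin at 37 °C in 5% CO₂. Cells were exposed to compound at 50 µM for 24 h, then pelleted and PBS-washed. They were fixed in ice-cold ethanol for 30 min, treated with 1 mg/mL RNase A at 37 °C for 30 min, and stained with propidium iodide and Triton X-100 for 30 min at room temperature in the dark. Per-phase and sub-G1 percentages came from flow cytometry gating.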

K562 [2] = experiment: Cytotoxicity against human K562 cells
Method in brief: (§2)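 Tested in the NCI in vitro antitumor screening protocol across a tumor cell line panel. GI₅₀ is the concentration producing a 50% reduction in cell growth.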

MDA-MB-231 [3] = experiment: (§3) Cytotoxicity against human MDA-MB-231 cells; method in brief: as §2
UACC-62 = experiment: Cytotoxicity against human UACC62 cells
Method in brief: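 NCI in vitro antitumor screening protocol; GI50 taken as the concentration giving 50% reduction in cell growth.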

MDA-MB-231 [4] = experiment: Cell cycle arrest in human MDA-MB-231 cells assessed as accumulation of 2N cells at 36.0 uM after 72 hrs by flow cytometry
MDA-MB-231 [5] = experiment: Cell cycle arrest in human MDA-MB-231 cells assessed as accumulation at sub-G1 phase at 27.0 uM after 72 hrs by flow cytometry
COLO 205 = experiment: Cytotoxicity against human COLO205 cells; method in brief: as §2
K562 [6] = experiment: Cell cycle arrest in human K562 cells assessed as accumulation at G0/G1 phase at 50 uM after 24 hrs by flow cytometry; method in brief: as §1
[7] = Cytotoxicity against human […] cells; method in brief: as §2
UACC-257 = experiment: Cytotoxicity against human UACC257 cells; method in brief: as §2
MDA-MB-231 [8] = experiment: Cell cycle arrest in human MDA-MB-231 cells assessed as accumulation of 4N cells at 18.0 uM after 72 hrs by flow cytometry
OVCAR-3 = experiment: Cytotoxicity against human OVCAR-3 cells; method in brief: as §2
CAKI-1 = experiment: Cytotoxicity against human CAKI1 cells; method in brief: as §2
MDA-MB-231 [9] = experiment: Cell cycle arrest in human MDA-MB-231 cells assessed as accumulation of 4N cells at 27.0 uM after 72 hrs by flow cytometry
ACHN = experiment: Cytotoxicity against human ACHN cells; method in brief: as §2
SK-OV-3 = experiment: Cytotoxicity against human SK-OV3 cells; method in brief: as §2
MDA-MB-231 [10] = experiment: Cell cycle arrest in human MDA-MB-231 cells assessed as accumulation of >4N cells at 9.0 uM after 72 hrs by flow cytometry
Method in brief: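 MDA-MB-231/ATCC cells were grown in DMEM with 10% fetal bovine serum, […], 1% nonessential amino acids, penicillin and streptomycin at 37 °C in 5% CO₂. They were exposed to 3.6, 9.0, 18, 27 or 36 µM for 24 or 72 h, with colchicine as control. DNA content was then read by flow cytometry, and […] cells were scored.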

MDA-MB-231 [11] = experiment: Cell cycle arrest in human MDA-MB-231 cells assessed as accumulation at sub-G1 phase at 9.0 uM after 24 hrs by flow cytometry
MDA-MB-231 [12] = experiment: Cell cycle arrest in human MDA-MB-231 cells assessed as accumulation of 4N cells at 18.0 uM after 24 hrs by flow cytometry
MDA-MB-231 [13] = experiment: Cell cycle arrest in human MDA-MB-231 cells assessed as accumulation of 4N cells at 3.6 uM after 72 hrs by flow cytometry
MDA-MB-231 [14] = experiment: Cell cycle arrest in human MDA-MB-231 cells assessed as accumulation of >4N cells at 36.0 uM after 72 hrs by flow cytometry
MDA-MB-231 [15] = experiment: Cell cycle arrest in human MDA-MB-231 cells assessed as accumulation of 4N cells at 27.0 uM after 24 hrs by flow cytometry
HCT-15 = experiment: Cytotoxicity against human HCT15 cells; method in brief: as §2
MDA-MB-231 [16] = experiment: Cell cycle arrest in human MDA-MB-231 cells assessed as accumulation of 4N cells at 36.0 uM after 72 hrs by flow cytometry
SNB-75 = experiment: Cytotoxicity against human SNB75 cells; method in brief: as §2
MDA-MB-231 [17] = experiment: as §3; method in brief: as §2; remark: listed apart in the source
SF-295 = experiment: Cytotoxicity against human SF295 cells; method in brief: as §2
PC-3 = experiment: Cytotoxicity against human PC3 cells; method in brief: as §2
MDA-MB-231 [18] = experiment: Cell cycle arrest in human MDA-MB-231 cells assessed as accumulation of 2N cells at 9.0 uM after 72 hrs by flow cytometry
MDA-MB-231 [19] = experiment: Cell cycle arrest in human MDA-MB-231 cells assessed as accumulation of >4N cells at 3.6 uM after 24 hrs by flow cytometry
MDA-MB-231 [20] = experiment: Cell cycle arrest in human MDA-MB-231 cells assessed as accumulation of >4N cells at 27.0 uM after 24 hrs by flow cytometry
SK-MEL-5 = experiment: Cytotoxicity against human SK-MEL5 cells; method in brief: as §2
RXF 393 = experiment: Cytotoxicity against human RXF393 cells; method in brief: as §2
NCI-H322M = experiment: Cytotoxicity against human NCI-H322M cells; method in brief: as §2
NCI-H23 = experiment: Cytotoxicity against human NCI-H23 cells; method in brief: as §2
A498 = experiment: Cytotoxicity against human A498 cells; method in brief: as §2
MDA-MB-231 [21] = experiment: Cell cycle arrest in human MDA-MB-231 cells assessed as accumulation of 2N cells at 27.0 uM after 24 hrs by flow cytometry
[22] = read-out: LC50 (the source's name)

Which results are given for `Nc1ccccc1C#C/C=C\C#Cc1ccccc1C(F)(F)F`?
Activity (K562 [1]): 73.9%; GI50 (K562 [2]): 1 µM; GI50 (MDA-MB-231 [3]): 0.398 µM; TGI (UACC-62): 0.808 µM; GI50 (UACC-62; read-out: GI50): 0.261 µM; CC50 (UACC-62; [22]): 29 µM; GI50 (UACC-62; read-out: pGI50 (converted)): 0.251 µM; Activity (MDA-MB-231 [4]): 6.5%; Activity (MDA-MB-231 [5]): 65.4%; GI50 (COLO 205): 1.17 µM; TGI (COLO 205): 13.8 µM; CC50 (COLO 205; [22]): > 100 µM; Activity (K562 [6]): 6.7%; GI50 [7]: 0.746 µM; TGI [7]: > 100 µM; CC50 [7, 22]: > 100 µM; GI50 (UACC-257): 0.536 µM; TGI (UACC-257): 23.7 µM; CC50 (UACC-257; [22]): 58.4 µM; Activity (MDA-MB-231 [8]): 17.4%; GI50 (OVCAR-3): 0.63 µM; TGI (OVCAR-3): 0.959 µM; CC50 (OVCAR-3; [22]): 24.1 µM; GI50 (CAKI-1): 0.351 µM; TGI (CAKI-1): 13.2 µM; CC50 (CAKI-1; [22]): 38 µM; Activity (MDA-MB-231 [9]): 15%; GI50 (ACHN): 0.294 µM; TGI (ACHN): 15.7 µM; CC50 (ACHN; [22]): 48.3 µM; GI50 (SK-OV-3): 0.888 µM; TGI (SK-OV-3): 24.7 µM; CC50 (SK-OV-3; [22]): 98.7 µM; Activity (MDA-MB-231 [10]): 18%; Activity (MDA-MB-231 [11]): 23.1%; Activity (MDA-MB-231 [12]): 31.9%; Activity (MDA-MB-231 [13]): 19.2%; Activity (MDA-MB-231 [14]): 9.7%; Activity (MDA-MB-231 [15]): 30.7%; GI50 (HCT-15): 1.26 µM; Activity (MDA-MB-231 [16]): 14.5%; TGI (SNB-75): 18.8 µM; GI50 (SNB-75; read-out: GI50): 0.0869 µM; CC50 (SNB-75; [22]): 100 µM; GI50 (SNB-75; read-out: pGI50 (converted)): 0.0794 µM; GI50 (MDA-MB-231 [17]): 0.4 µM; TGI (MDA-MB-231 [17]): 1.68 µM; CC50 (MDA-MB-231 [17]; [22]): 36.5 µM; GI50 (SF-295): 0.396 µM; TGI (SF-295): 2.6 µM; CC50 (SF-295; [22]): 26.8 µM; GI50 (PC-3): 2.35 µM; TGI (PC-3): 24.9 µM; CC50 (PC-3; [22]): 94.2 µM; Activity (MDA-MB-231 [18]): 6.8%; Activity (MDA-MB-231 [19]): 31.3%; Activity (MDA-MB-231 [20]): 35.3%; GI50 (SK-MEL-5): 0.541 µM; TGI (SK-MEL-5): 15 µM; CC50 (SK-MEL-5; [22]): 42.2 µM; GI50 (RXF 393): 0.808 µM; TGI (RXF 393): 4.62 µM; CC50 (RXF 393; [22]): 30.5 µM; GI50 (NCI-H322M): 12.1 µM; TGI (NCI-H322M): 27.9 µM; CC50 (NCI-H322M; [22]): 64.4 µM; GI50 (NCI-H23): 0.273 µM; TGI (NCI-H23): 1.89 µM; CC50 (NCI-H23; [22]): 47.8 µM; GI50 (A498): 0.973 µM; TGI (A498): 13.1 µM; CC50 (A498; [22]): 40.7 µM; Activity (MDA-MB-231 [21]): 9.3%
